# Source: ChEMBL document CHEMBL2016516, “Design, synthesis and biological evaluation of novel chalcone derivatives as antitubulin agents” (Bioorg Med Chem, 2012)
# Columns and labels:
# MCF7 [1] = test: Antiproliferative activity against human MCF7 cells after 48 hrs by MTT assay; format: functional, cell-based; conditions: MCF7, 48 h
# Outline: (§1)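 Cells grown to log phase in RPMI 1640 with 10% FBS, diluted to 2 × 10⁴ cells/mL and seeded, then incubated 24 h at 37 °C, 5% CO₂ before treatment. Samples at pre-set concentrations were added in six wells, with colchicine and CA-4 as references. After 48 h, MTT in PBS was added for 4 h, followed by extraction solution (10% SDS).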
# A549 = test: Antiproliferative activity against human A549 cells after 48 hrs by MTT assay; format: functional, cell-based; conditions: A549, 48 h; outline: as §1
# [2] = Inhibition of bovine tubulin polymerization after 20 mins by spectrophotometry; design: species or system Bos taurus
# Outline: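 Tubulin was purified from bovine brain. Varying compound concentrations were preincubated with 10 µM tubulin in glutamate buffer at 30 °C, then cooled to 0 °C. GTP was added and the mixtures were moved to 0 °C cuvettes. They were then warmed to 30 °C in a recording spectrophotometer, with assembly followed turbidimetrically.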
# MCF7 [3] = test: Cell cycle arrest in human MCF7 cells assessed as accumulation in G0/G1 phase at 5 ug/ml after 24 hrs by flow cytometry (reference value: 47.79%); format: functional
# MCF7 [4] = test: Cell cycle arrest in human MCF7 cells assessed as accumulation in S phase at 5 ug/ml after 24 hrs by flow cytometry (reference value: 8.06%); format: functional
# MCF7 [5] = test: Cell cycle arrest in human MCF7 cells assessed as accumulation in G2/M phase at 5 ug/ml after 24 hrs by flow cytometry (reference value: 12.99%); format: functional
Compound,IC50 (MCF7 [1]) [µg/mL],IC50 (A549) [µg/mL],IC50 [2] [µg/mL],Activity (MCF7 [3]) [%],Activity (MCF7 [4]) [%],Activity (MCF7 [5]) [%]
COc1cc2c(c(OC)c1OC)-c1ccc(OC)c(=O)cc1[C@@H](NC(C)=O)CC2 [COLCHICINE],0.51,0.74,1.7,1.96,1.34,78.1
O=C(/C=C/c1cc(Cl)cc(Cl)c1Oc1c([N+](=O)[O-])cc(C(F)(F)F)cc1[N+](=O)[O-])c1ccc(F)cc1,5.02,29.3,9.62,,,
COc1ccc(/C=C\c2cc(OC)c(OC)c(OC)c2)cc1O [COMBRETASTATIN A4],0.43,0.53,0.81,,,
O=C(/C=C/c1cc(Br)ccc1Oc1c([N+](=O)[O-])cc(C(F)(F)F)cc1[N+](=O)[O-])c1ccc(Br)cc1,2.17,13.7,6.25,,,
O=C(/C=C/c1cc(Br)ccc1Oc1c([N+](=O)[O-])cc(C(F)(F)F)cc1[N+](=O)[O-])c1ccc(F)cc1,6.01,26.3,12.31,,,
O=C(/C=C/c1cc(Cl)cc(Cl)c1Oc1c([N+](=O)[O-])cc(C(F)(F)F)cc1[N+](=O)[O-])c1ccc(Br)cc1,2.6,14.5,9.46,,,
COc1ccc(C(=O)/C=C/c2cc(Br)cc(Br)c2Oc2c([N+](=O)[O-])cc(C(F)(F)F)cc2[N+](=O)[O-])cc1,3.53,13.2,6.02,,,
O=C(/C=C/c1cc(Cl)cc(Cl)c1Oc1c([N+](=O)[O-])cc(C(F)(F)F)cc1[N+](=O)[O-])c1ccc(Cl)cc1,4.54,17.2,6.34,,,
Cc1ccc(C(=O)/C=C/c2cc(Cl)ccc2Oc2c([N+](=O)[O-])cc(C(F)(F)F)cc2[N+](=O)[O-])cc1,0.03,0.95,1.42,2.36,1.55,67.93
O=C(/C=C/c1cc(Cl)ccc1Oc1c([N+](=O)[O-])cc(C(F)(F)F)cc1[N+](=O)[O-])c1ccc(F)cc1,5.17,23.8,11.66,,,
Cc1ccc(C(=O)/C=C/c2cc(Br)cc(Br)c2Oc2c([N+](=O)[O-])cc(C(F)(F)F)cc2[N+](=O)[O-])cc1,1.44,10.1,5.68,,,
O=C(/C=C/c1cc(Br)ccc1Oc1c([N+](=O)[O-])cc(C(F)(F)F)cc1[N+](=O)[O-])c1ccc(Cl)cc1,4.74,16.5,7.14,,,
COc1ccc(C(=O)/C=C/c2cc(Cl)ccc2Oc2c([N+](=O)[O-])cc(C(F)(F)F)cc2[N+](=O)[O-])cc1,1.83,11.5,4.83,,,
Cc1ccc(C(=O)/C=C/c2cc(Br)ccc2Oc2c([N+](=O)[O-])cc(C(F)(F)F)cc2[N+](=O)[O-])cc1,0.55,6.85,6.41,,,
Cc1ccc(C(=O)/C=C/c2cc(Cl)cc(Cl)c2Oc2c([N+](=O)[O-])cc(C(F)(F)F)cc2[N+](=O)[O-])cc1,0.7,10,4.87,,,
COc1ccc(C(=O)/C=C/c2cc(Br)ccc2Oc2c([N+](=O)[O-])cc(C(F)(F)F)cc2[N+](=O)[O-])cc1,2.32,12.6,4.08,,,
COc1ccc(C(=O)/C=C/c2cc(Cl)cc(Cl)c2Oc2c([N+](=O)[O-])cc(C(F)(F)F)cc2[N+](=O)[O-])cc1,2.69,12.5,6.56,,,
O=C(/C=C/c1cc(Cl)ccc1Oc1c([N+](=O)[O-])cc(C(F)(F)F)cc1[N+](=O)[O-])c1ccc(Br)cc1,1.41,10.9,4.62,,,
O=C(/C=C/c1cc(Br)cc(Br)c1Oc1c([N+](=O)[O-])cc(C(F)(F)F)cc1[N+](=O)[O-])c1ccc(Cl)cc1,6.76,19.4,12.6,,,
O=C(/C=C/c1cc(Cl)ccc1Oc1c([N+](=O)[O-])cc(C(F)(F)F)cc1[N+](=O)[O-])c1ccc(Cl)cc1,3.21,11.7,4.68,,,
O=C(/C=C/c1cc(Br)cc(Br)c1Oc1c([N+](=O)[O-])cc(C(F)(F)F)cc1[N+](=O)[O-])c1ccc(Br)cc1,2.87,16.8,10.01,,,
O=C(/C=C/c1cc(Br)cc(Br)c1Oc1c([N+](=O)[O-])cc(C(F)(F)F)cc1[N+](=O)[O-])c1ccc(F)cc1,8.06,120,15.31,,,
